Numbering of substitutions follows the chain as printed.
Legend:
Conditions in all cases: stereoisomer not certain
OR6S1 (Homo sapiens) = biological target: T1, OR6S1 (Homo sapiens) (UniProt Q8NH40)
T1 sequence (whole entry): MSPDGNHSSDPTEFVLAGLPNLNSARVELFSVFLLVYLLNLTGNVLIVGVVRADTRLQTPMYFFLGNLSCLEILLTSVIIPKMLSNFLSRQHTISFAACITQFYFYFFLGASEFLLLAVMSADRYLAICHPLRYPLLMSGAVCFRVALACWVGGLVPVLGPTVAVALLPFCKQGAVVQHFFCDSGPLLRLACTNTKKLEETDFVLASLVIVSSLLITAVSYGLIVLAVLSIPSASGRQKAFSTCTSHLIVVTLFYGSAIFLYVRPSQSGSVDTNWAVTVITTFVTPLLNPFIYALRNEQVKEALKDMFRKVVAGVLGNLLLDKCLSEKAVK
Outline: (§1)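 Whether a receptor–molecule pair is responsive (active) rests on the original authors' judgment that its measured signal was statistically different from baseline. Pairs without that judgment are non-responsive (inactive). Sources used varied assay methods, commonly transient luciferase assays in mammalian cell lines.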

OR6S1 T42I V156I = system: T2, OR6S1 T42I V156I
T2 sequence (whole entry): T1 sequence (whole entry) with T42I, V156I
Outline: as §1

OR6T1 (Homo sapiens) = biological target: T3, OR6T1 (Homo sapiens) (UniProt Q8NGN1)
T3 sequence (whole entry): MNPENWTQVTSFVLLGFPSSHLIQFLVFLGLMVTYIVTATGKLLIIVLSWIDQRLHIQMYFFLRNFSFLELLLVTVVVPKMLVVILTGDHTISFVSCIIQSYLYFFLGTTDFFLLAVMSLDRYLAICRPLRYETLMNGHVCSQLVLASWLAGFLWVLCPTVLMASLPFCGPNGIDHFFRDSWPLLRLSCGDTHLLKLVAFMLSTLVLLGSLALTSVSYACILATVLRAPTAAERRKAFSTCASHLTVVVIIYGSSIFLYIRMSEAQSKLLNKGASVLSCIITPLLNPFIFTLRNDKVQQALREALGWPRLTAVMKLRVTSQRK
Outline: as §1

OR6T1 N2D = system: T4, OR6T1 N2D
T4 sequence (whole entry): T3 sequence (whole entry) with N2D
Outline: as §1

OR6V1 (Homo sapiens) = biological target: T5, OR6V1 (Homo sapiens) (UniProt Q8N148)
T5 sequence (whole entry): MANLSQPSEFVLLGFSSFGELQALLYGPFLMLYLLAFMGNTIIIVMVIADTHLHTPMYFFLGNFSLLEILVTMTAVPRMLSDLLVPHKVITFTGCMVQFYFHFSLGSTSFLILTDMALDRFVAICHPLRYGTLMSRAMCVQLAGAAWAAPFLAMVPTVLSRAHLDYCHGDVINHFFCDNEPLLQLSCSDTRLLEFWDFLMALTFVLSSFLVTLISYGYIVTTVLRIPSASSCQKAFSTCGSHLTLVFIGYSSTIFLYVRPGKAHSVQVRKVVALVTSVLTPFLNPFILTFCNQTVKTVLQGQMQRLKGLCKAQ
Outline: as §1

OR6X1 (Homo sapiens) = biological target: T6, OR6X1 (Homo sapiens) (UniProt Q8NH79)
T6 sequence (whole entry): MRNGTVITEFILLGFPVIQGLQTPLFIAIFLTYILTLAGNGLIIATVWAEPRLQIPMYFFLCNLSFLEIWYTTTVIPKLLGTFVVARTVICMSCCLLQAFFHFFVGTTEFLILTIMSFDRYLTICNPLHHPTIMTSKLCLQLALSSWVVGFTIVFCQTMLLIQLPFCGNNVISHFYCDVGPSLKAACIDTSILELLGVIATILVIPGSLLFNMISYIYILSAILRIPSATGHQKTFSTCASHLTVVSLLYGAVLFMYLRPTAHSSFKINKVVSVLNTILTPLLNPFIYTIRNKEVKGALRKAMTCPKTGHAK
Outline: as §1

OR6Y1 (Homo sapiens) = biological target: T7, OR6Y1 (Homo sapiens) (UniProt Q8NGX8)
T7 sequence (whole entry): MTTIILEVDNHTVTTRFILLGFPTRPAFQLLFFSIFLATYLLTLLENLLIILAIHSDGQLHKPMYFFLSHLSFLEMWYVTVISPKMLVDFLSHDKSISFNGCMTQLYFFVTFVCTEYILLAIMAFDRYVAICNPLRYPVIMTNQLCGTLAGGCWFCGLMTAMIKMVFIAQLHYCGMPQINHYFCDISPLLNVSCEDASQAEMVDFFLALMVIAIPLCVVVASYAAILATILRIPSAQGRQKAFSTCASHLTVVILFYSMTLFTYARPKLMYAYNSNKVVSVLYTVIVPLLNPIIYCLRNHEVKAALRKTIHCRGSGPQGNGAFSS
Outline: as §1

OR7A10 (Homo sapiens) = biological target: T8, OR7A10 (Homo sapiens) (UniProt O76100)
T8 sequence (whole entry): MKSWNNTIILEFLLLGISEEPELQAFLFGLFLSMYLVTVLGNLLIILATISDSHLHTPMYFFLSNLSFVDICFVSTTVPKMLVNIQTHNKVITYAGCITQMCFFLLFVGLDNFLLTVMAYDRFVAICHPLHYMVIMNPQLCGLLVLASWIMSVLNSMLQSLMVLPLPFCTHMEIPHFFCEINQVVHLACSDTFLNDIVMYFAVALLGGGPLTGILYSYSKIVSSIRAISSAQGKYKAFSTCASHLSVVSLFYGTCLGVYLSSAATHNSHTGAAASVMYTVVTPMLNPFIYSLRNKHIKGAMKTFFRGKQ
Outline: as §1

OR7A17 (Homo sapiens) = biological target: T9, OR7A17 (Homo sapiens) (UniProt O14581)
T9 sequence (whole entry): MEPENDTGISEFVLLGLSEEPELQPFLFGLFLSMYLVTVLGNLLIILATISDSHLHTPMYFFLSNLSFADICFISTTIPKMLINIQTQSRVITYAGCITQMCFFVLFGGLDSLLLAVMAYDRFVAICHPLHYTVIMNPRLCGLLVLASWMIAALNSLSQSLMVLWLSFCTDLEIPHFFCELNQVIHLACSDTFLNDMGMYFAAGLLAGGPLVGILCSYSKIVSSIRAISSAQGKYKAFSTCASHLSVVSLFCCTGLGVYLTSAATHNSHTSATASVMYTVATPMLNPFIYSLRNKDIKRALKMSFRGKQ
Outline: as §1

OR7A5 (Homo sapiens) = biological target: T10, OR7A5 (Homo sapiens) (UniProt Q15622)
T10 sequence (whole entry): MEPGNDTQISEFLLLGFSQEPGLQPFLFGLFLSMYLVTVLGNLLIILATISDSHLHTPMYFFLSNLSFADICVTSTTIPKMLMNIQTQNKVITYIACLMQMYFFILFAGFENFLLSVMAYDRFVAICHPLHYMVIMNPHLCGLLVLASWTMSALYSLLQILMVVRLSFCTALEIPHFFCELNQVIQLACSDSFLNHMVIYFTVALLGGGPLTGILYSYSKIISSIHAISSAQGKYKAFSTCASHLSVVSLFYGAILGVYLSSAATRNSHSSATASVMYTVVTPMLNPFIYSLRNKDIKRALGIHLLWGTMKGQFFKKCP
Outline: as §1

OR7A5 M81I = system: T11, OR7A5 M81I
T11 sequence (whole entry): T10 sequence (whole entry) with M81I
Outline: as §1

OR7C1 (Homo sapiens) = biological target: T12, OR7C1 (Homo sapiens) (UniProt O76099)
T12 sequence (whole entry): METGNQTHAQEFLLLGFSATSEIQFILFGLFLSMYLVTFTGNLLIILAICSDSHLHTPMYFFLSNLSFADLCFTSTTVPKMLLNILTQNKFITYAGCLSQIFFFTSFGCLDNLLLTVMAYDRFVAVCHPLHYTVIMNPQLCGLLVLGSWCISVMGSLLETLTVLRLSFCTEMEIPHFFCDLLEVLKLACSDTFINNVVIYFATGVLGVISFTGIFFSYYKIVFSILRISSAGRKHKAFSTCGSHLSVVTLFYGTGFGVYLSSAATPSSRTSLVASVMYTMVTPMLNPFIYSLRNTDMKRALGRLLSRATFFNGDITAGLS
Outline: as §1

OR7C1 V126I E171K = system: T13, OR7C1 V126I E171K
T13 sequence (whole entry): T12 sequence (whole entry) with V126I, E171K
Outline: as §1

OR7C2 (Homo sapiens) = biological target: T14, OR7C2 (Homo sapiens) (UniProt O60412)
T14 sequence (whole entry): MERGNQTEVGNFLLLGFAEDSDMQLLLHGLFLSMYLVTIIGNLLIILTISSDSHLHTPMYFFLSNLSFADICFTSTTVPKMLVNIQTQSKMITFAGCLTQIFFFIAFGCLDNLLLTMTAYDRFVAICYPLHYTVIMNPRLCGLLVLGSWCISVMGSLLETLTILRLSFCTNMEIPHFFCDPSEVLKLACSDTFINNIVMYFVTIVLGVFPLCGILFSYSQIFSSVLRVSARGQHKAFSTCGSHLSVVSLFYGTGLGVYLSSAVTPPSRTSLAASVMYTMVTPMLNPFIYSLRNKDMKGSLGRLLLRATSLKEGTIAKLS
Outline: as §1

OR7D2 (Homo sapiens) = biological target: T15, OR7D2 (Homo sapiens) (UniProt Q96RA2)
T15 sequence (whole entry): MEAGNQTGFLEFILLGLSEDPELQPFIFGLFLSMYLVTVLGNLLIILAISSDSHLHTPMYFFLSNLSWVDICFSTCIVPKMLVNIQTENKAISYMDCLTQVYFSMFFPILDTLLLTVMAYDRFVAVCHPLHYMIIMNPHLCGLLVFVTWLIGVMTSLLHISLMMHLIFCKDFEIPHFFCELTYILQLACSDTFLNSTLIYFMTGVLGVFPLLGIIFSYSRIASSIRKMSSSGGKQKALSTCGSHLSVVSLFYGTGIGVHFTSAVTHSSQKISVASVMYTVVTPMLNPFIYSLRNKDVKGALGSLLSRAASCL
Outline: as §1

OR7D4 (Homo sapiens) = biological target: T16, OR7D4 (Homo sapiens) (UniProt Q8NG98)
T16 sequence (whole entry): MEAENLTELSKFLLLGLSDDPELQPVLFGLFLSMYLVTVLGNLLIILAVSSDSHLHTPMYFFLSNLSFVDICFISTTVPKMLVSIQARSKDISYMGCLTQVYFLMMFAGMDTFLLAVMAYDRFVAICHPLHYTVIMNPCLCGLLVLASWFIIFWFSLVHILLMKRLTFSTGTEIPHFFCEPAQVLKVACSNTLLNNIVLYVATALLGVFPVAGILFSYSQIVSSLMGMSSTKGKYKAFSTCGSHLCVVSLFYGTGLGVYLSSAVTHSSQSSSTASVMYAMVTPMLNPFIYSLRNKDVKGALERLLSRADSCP
Outline: as §1

OR7D4 R88W = system: T17, OR7D4 R88W
T17 sequence (whole entry): T16 sequence (whole entry) with R88W
Outline: as §1

OR7D4 = system: T18, OR7D4
T18 sequence (whole entry): T16 sequence (whole entry) with R88W, T133M
Outline: as §1

OR7E24 (Homo sapiens) = biological target: T19, OR7E24 (Homo sapiens) (UniProt Q6IFN5)
T19 sequence (whole entry): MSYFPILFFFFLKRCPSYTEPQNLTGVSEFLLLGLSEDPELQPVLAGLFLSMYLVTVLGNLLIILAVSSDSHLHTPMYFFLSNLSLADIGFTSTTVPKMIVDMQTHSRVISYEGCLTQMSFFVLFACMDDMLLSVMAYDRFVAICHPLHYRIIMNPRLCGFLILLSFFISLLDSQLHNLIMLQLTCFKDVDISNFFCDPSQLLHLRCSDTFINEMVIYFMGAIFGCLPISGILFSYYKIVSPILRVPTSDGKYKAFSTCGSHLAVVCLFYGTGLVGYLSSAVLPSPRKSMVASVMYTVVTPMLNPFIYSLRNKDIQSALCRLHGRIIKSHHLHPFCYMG
Outline: as §1

OR7G1 (Homo sapiens) = biological target: T20, OR7G1 (Homo sapiens) (UniProt Q8NGA0)
T20 sequence (whole entry): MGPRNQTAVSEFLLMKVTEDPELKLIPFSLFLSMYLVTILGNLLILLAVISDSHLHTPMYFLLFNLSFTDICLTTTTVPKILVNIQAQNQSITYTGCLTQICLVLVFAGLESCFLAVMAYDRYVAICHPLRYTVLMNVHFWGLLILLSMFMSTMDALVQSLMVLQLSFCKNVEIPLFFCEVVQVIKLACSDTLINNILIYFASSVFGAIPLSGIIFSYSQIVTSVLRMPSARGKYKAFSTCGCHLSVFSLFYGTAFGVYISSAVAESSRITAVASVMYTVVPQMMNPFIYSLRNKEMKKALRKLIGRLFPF
Outline: as §1

Measured: odorant receptor agonist call;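 note: active if original authors judged signal statistically different from baseline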

CCCCCCC=CCCC=O
inactive: all assays above

CCCC(S)CCOC(C)=O (stereo not drawn)
inactive: all assays above

CC1CCCCCCCCCCCCC(=O)C1 (stereo not drawn)
not listed: OR6S1 T42I V156I | OR6T1 N2D | OR7A5 M81I | OR7C1 V126I E171K | OR7D4 R88W | OR7D4
inactive: all other assays above

CC(CO)CS (stereo not drawn)
not listed: OR6S1 T42I V156I | OR6T1 N2D | OR7A5 M81I | OR7C1 V126I E171K | OR7D4 R88W | OR7D4
inactive: all other assays above

From the M2OR odorant receptor database
